Key:
[1] = species: Homo sapiens; assay: Selectivity ratio of IC50 for human full length PI3Kgamma to IC50 for human full length PI3Kdelta catalytic subunit/p85alpha
How it was run: (§1)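 Ratio calculated from the isoform-specific PI3K IC50 values, with enzyme assays run in quadruplicate.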

[2] = test system: Hepatocyte; assay: Clearance in human hepatocytes at 1 uM by LC/MS/MS in presence of aldehyde oxidase inhibitor raloxifene; format: ADME, cell-based
How it was run: (§2)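 Human hepatocytes, incubated with and without the aldehyde oxidase inhibitor raloxifene; predicted clearance calculated from turnover.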

[3] = molecular target: T1, Aldehyde oxidase (Homo sapiens, UniProt Q06278); assay: Drug metabolism in human hepatocytes assessed as aldehyde oxidase mediated M1 formation at 1 uM by LC/MS/MS analysis; format: ADME, cell-based, Hepatocyte
T1 sequence (Q06278 whole entry): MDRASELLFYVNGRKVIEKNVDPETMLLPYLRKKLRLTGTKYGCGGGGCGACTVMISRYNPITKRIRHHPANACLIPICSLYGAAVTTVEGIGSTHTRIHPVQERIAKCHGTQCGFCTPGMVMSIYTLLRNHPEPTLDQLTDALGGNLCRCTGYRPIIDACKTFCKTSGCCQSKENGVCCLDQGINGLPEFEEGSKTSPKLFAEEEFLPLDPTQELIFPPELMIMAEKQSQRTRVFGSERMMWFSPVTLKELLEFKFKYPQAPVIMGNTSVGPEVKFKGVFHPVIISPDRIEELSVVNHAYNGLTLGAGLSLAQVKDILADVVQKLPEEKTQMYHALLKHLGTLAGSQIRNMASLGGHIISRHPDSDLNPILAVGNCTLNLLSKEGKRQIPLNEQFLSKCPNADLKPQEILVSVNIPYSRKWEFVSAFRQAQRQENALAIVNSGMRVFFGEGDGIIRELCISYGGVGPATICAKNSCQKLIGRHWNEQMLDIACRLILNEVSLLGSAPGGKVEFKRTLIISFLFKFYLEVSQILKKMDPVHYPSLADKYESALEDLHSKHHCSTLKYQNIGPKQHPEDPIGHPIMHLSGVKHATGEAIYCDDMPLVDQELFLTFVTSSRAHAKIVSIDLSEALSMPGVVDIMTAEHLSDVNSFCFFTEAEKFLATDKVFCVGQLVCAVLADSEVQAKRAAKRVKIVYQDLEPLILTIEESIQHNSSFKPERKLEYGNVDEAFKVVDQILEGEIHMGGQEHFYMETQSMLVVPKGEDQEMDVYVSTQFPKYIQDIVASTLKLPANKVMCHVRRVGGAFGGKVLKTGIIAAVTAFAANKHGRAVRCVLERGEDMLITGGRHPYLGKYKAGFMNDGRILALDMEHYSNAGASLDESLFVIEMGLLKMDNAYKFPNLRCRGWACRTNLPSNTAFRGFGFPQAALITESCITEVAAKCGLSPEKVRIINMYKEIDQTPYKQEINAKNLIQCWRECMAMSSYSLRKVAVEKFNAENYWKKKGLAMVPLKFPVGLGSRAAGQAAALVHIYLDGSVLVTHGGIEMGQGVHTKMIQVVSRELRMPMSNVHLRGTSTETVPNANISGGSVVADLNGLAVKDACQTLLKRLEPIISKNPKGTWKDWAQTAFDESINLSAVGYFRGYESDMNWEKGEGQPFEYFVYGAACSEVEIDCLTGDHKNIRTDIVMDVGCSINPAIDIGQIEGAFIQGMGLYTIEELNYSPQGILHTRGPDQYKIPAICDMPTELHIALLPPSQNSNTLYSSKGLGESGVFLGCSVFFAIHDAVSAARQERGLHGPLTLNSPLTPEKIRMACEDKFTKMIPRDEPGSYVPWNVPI

[4] = species: Homo sapiens; assay: Selectivity ratio of IC50 for human full length PI3Kalpha catalytic subunit/p85alpha to IC50 for human full length PI3Kdelta catalytic subunit/p85alpha; how it was run: as §1
[5] = molecular target: PI3-kinase p110-delta/p85-alpha (Homo sapiens, UniProt O00329); assay: Inhibition human full length PI3Kdelta catalytic subunit/p85alpha assessed as formation of PIP3 after 30 mins by europium labeled GRP-based TR-FRET assay; format: protein-complex assay
Chain of PI3-kinase p110-delta/p85-alpha (P27986 whole entry): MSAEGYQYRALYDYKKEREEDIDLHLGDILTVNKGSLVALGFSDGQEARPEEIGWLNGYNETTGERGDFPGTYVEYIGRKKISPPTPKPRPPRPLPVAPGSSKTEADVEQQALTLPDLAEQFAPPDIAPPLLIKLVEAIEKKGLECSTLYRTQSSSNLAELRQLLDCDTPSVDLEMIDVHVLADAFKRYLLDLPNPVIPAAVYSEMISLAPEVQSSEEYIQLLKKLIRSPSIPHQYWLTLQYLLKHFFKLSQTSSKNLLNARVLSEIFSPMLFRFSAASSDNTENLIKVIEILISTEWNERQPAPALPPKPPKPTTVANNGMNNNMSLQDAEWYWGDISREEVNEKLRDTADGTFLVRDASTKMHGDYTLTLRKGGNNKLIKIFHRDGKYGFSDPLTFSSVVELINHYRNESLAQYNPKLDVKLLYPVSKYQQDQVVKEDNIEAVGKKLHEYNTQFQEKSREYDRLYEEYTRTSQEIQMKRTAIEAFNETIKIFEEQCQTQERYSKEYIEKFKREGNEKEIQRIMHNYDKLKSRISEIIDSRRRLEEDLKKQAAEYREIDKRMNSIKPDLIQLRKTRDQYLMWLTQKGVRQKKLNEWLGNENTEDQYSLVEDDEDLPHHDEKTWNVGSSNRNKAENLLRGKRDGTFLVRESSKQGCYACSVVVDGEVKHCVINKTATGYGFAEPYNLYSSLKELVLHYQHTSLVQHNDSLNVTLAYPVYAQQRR
Chain of PI3-kinase p110-delta/p85-alpha (O00329 whole entry): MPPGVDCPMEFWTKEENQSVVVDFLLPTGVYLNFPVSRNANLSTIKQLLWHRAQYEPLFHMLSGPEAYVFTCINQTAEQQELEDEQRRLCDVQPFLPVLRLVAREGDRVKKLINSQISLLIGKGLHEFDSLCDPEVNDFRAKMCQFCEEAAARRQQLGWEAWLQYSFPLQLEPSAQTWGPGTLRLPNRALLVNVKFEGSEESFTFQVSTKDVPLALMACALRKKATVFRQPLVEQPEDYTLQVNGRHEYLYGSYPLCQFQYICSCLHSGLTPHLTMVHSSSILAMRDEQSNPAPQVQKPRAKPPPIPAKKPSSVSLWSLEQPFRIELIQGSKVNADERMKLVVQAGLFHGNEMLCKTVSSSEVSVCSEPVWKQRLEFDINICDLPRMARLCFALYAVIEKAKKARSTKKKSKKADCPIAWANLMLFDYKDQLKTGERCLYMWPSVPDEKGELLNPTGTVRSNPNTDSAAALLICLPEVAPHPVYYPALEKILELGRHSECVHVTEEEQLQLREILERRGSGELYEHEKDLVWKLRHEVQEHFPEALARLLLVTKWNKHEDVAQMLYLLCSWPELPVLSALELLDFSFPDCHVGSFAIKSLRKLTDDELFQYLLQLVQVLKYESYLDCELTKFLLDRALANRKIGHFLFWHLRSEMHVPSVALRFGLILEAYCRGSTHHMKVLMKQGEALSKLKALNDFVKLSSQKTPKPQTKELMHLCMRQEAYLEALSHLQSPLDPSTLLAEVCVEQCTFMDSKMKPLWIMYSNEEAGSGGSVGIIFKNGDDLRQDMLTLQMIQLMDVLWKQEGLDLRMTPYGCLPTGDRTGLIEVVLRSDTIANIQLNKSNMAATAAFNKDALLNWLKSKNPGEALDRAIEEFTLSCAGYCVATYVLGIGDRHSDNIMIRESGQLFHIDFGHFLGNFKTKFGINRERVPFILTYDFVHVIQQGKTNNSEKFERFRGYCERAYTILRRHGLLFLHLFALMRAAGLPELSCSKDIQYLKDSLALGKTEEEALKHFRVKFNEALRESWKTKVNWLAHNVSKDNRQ

[6] = Clearance in human hepatocytes at 1 uM by LC/MS/MS analysis; format: ADME, cell-based, Hepatocyte; how it was run: as §2
[7] = species: Homo sapiens; assay: Selectivity ratio of IC50 for human recombinant PI3Kbeta to IC50 for human full length PI3Kdelta catalytic subunit/p85alpha; how it was run: as §1
[8] = molecular target: T1, Aldehyde oxidase; assay: Drug metabolism in human hepatocytes assessed as aldehyde oxidase mediated (S)-4-Amino-6-((1-(5-chloro-4-oxo-3-phenyl 3,4-dihydroquinazolin-2-yl)ethyl)amino)-2-hydroxypyrimidine-5-carbonitrile formation at 1 uM by LC/MS/MS analysis; format: ADME, cell-based, Hepatocyte
[9] = test system: Liver microsome; assay: Clearance in human liver microsomes at 1 uM by LC/MS/MS analysis in presence of NADPH generating system; format: ADME
[10] = Half life in Sprague-Dawley rat at 0.44 mg/kg, iv by LC/MS/MS analysis; format: ADME, organism-based; conditions: in vivo
How it was run: (§3)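 Single intravenous dose of 0.44 mg/kg to Sprague-Dawley rats, formulated at 0.09 mg/mL in 5% ethanol, 75% PEG 400 and 20% citrate buffer (pH 3.0). Three animals per dosing route. Volume of distribution taken at steady state.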

[11] = Clearance in Sprague-Dawley rat at 0.44 mg/kg, iv by LC/MS/MS analysis; format: ADME, organism-based; conditions: in vivo; how it was run: as §3
[12] = Volume of distribution at steady state in Sprague-Dawley rat at 0.44 mg/kg, iv by LC/MS/MS analysis; format: ADME, organism-based; conditions: in vivo, read-out: Vdss; how it was run: as §3
[13] = test system: Liver microsome; assay: Clearance in rat liver microsomes at 1 uM by LC/MS/MS analysis in presence of NADPH generating system; format: ADME
[14] = molecular target: T1, Aldehyde oxidase; assay: Drug level in human hepatocytes assessed as aldehyde oxidase-mediated compound formation treated with (S)-4-Amino-6-((1-(5-chloro-4-oxo-3-phenyl-3,4-dihydroquinazolin-2-yl)ethyl)amino)pyrimidine-5-carbonitrile at 1 uM by LC/MS/MS analysis; format: ADME, cell-based, Hepatocyte

SMILES: C[C@H](Nc1ncnc(N)c1C#Cc1ccc(F)cn1)c1nc2cccc(Cl)c2c(=O)n1-c1ccccc1
- Ratio IC50 [1]: 470
- CLH [2]: 2.17 mL/min/kg
- Drug metabolism [3]: metabolite_detected
- Ratio IC50 [4]: 2600
- IC50 [5]: 1.2 nM
- CLhep predicted at 1 µM [6]: 8.5 mL/min/kg
- Ratio IC50 [7]: 330

SMILES: C[C@H](Nc1ncnc(N)c1C#N)c1nc2cccc(Cl)c2c(=O)n1-c1ccccc1
- Ratio IC50 [1]: 680
- Ratio IC50 ([1]; tested as the 2H-labelled form): 420
- Drug metabolism [8]: metabolite_detected
- CLH [9]: 1.7 mL/min/kg
- CLH [2]: 1.5 mL/min/kg
- half-life [10]: 2.6 h
- clearance [11]: 18.3 mL/min/kg
- Vd [12]: 2.6 L/kg
- Ratio IC50 [4]: 4600
- Ratio IC50 ([4]; tested as the 2H-labelled form): 1200
- IC50 [5]: 0.4 nM
- CLhep predicted at 1 µM [6]: 14.7 mL/min/kg
- Ratio IC50 [7]: 200
- Ratio IC50 ([7]; tested as the 2H-labelled form): 70
- CLH [13]: 3.3 mL/min/kg

SMILES: C[C@H](Nc1nc(O)nc(N)c1C#N)c1nc2cccc(Cl)c2c(=O)n1-c1ccccc1
- Drug metabolism [14]: metabolite_detected

Source: ChEMBL document CHEMBL3804828, “2,4,6-Triaminopyrimidine as a Novel Hinge Binder in a Series of PI3Kδ Selective Inhibitors” (J Med Chem, 2016)
